Laboratory results as given in ChEMBL document CHEMBL3352012, “Synthesis and evaluation of novel podophyllotoxin derivatives as potential antitumor agents” (Eur J Med Chem, 2014).
pIC50: −log10 of the molar value. The source made the active and inactive calls. The rule behind the calls is not given here.

Assays:
HeLa = assay: Cytotoxicity against human HeLa cells after 48 hrs by MTT assay; type: functional, cell-based
Outline: (§1)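 Cells kept in RPMI-1640 with 10% FBS, 2 mmol/L glutamine, penicillin and streptomycin at 37 °C, 5% CO2. Seeded at 5 × 10³ cells/well and left 24 h to attach, then exposed to compounds or etoposide reference for 48 h. MTT (5 mg/mL) added for 4 h at 37 °C, supernatant removed, formazan dissolved in DMSO, absorbance read at 490 nm.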

K562 [1] = assay: Resistance index, ratio of IC50 for human K562/A02 cells to IC50 for human K562 cells; type: functional
K562 [2] = assay: Cytotoxicity against human K562 cells after 48 hrs by MTT assay; type: functional, cell-based; conditions: K562, 48 h; outline: as §1
[3] = Cytotoxicity against human K562/A02 cells after 48 hrs by MTT assay; type: functional, cell-based; conditions: K562/A02, 48 h; outline: as §1
[4] = Reduction in MDR1 mRNA expression in human K562/A02 cells at 6 uM incubated for 48 hrs by RT-PCR method; type: functional, cell-based
Outline: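 K562 and K562/A02 cells seeded 1 × 10⁵/well in 10% FCS/RPMI-1640; compound added 24 h later, then cultured another 48 h. Total RNA extracted with Trizol, checked at 260/280 nm, reverse transcribed; MDR-1 (157 bp) and β-actin (540 bp) amplified, products run on agarose gel, stained, MDR-1 normalised to β-actin against untreated control.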

## COc1cc([C@@H]2c3cc4c(cc3[C@@H](NCc3ccc(C)o3)[C@H]3COC(=O)[C@H]23)OCO4)cc(OC)c1OC
HeLa
  pIC50: 5.71
K562 [1]
  Ratio IC50: 1.48
K562 [2]
  pIC50: 5.17
[3]
  pIC50: 5.00

## COc1cc([C@@H]2c3cc4c(cc3[C@H](O)[C@H]3COC(=O)[C@H]23)OCO4)cc(OC)c1OC [PODOFILOX]
K562 [1]
  Ratio IC50: 5.667
[3]
  pIC50: 6.77

## COc1cc([C@@H]2c3cc4c(cc3[C@@H](NCc3ccc(CN5CCN(C)CC5)o3)[C@H]3COC(=O)[C@H]23)OCO4)cc(OC)c1O
HeLa
  pIC50: 5.62
K562 [1]
  Ratio IC50: 24.61
K562 [2]
  pIC50: 5.09
[3]
  pIC50: 3.70

## CCN1CCN(Cc2ccc(CN[C@@H]3c4cc5c(cc4[C@@H](c4cc(OC)c(O)c(OC)c4)[C@H]4C(=O)OC[C@@H]43)OCO5)o2)CC1
HeLa
  pIC50: 6.17
K562 [1]
  Ratio IC50: 16.54
K562 [2]
  pIC50: 5.13
[3]
  pIC50: 3.91

## COc1cc([C@@H]2c3cc4c(cc3[C@@H](NCc3ccc(CN5CCCC5)o3)[C@H]3COC(=O)[C@H]23)OCO4)cc(OC)c1OC
HeLa
  pIC50: 5.85
K562 [1]
  Ratio IC50: 6.43
K562 [2]
  pIC50: 5.20
[3]
  pIC50: 4.40

## COc1cc([C@@H]2c3cc4c(cc3[C@@H](NCc3ccc(C)o3)[C@H]3COC(=O)[C@H]23)OCO4)cc(OC)c1O
HeLa
  pIC50: 4.22
K562 [1]
  Ratio IC50: 34.23
K562 [2]
  pIC50: 4.18
[3]
  pIC50: < 3.00

## COc1cc([C@@H]2c3cc4c(cc3[C@@H](NCc3ccco3)[C@H]3COC(=O)[C@H]23)OCO4)cc(OC)c1OC
HeLa
  pIC50: 5.82
K562 [1]
  Ratio IC50: 1.89
K562 [2]
  pIC50: 5.24
[3]
  pIC50: 4.96

## COc1cc([C@@H]2c3cc4c(cc3[C@@H](NCc3ccc(CN5CCCC5)o3)[C@H]3COC(=O)[C@H]23)OCO4)cc(OC)c1O
HeLa
  pIC50: 5.92
[4]
  MDR1 mRNA reduction (qualitative): Active
K562 [1]
  Ratio IC50: 4.67
K562 [2]
  pIC50: 5.28
[3]
  pIC50: 4.61

## CCN(CC)Cc1ccc(CN[C@@H]2c3cc4c(cc3[C@@H](c3cc(OC)c(OC)c(OC)c3)[C@H]3C(=O)OC[C@@H]32)OCO4)o1
HeLa
  pIC50: < 4.00
K562 [1]
  Ratio IC50: >100
K562 [2]
  pIC50: < 4.00
[3]
  pIC50: < 3.00
